Assay results reported in ChEMBL document CHEMBL1155278, “3,4-Diaryl-isoxazoles and -imidazoles as potent dual inhibitors of p38alpha mitogen activated protein kinase and casein kinase 1delta” (J Med Chem, 2009).
pIC50: −log10 of the molar value.

Columns and labels:
[1] = target: RAC-alpha serine/threonine-protein kinase (Homo sapiens) (UniProt P31749); assay: Inhibition of PKBalpha assessed as residual activity at 10 uM by Cherenkov counting relative to control in presence of 5 uM ATP
Procedure, shortened: (§1)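 Single-concentration profiling at 10 μM in a 78-kinase panel. Kinase activity is expressed as a percentage of control assays run without compound.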

[2] = Inhibition of CK2 assessed as residual activity at 10 uM by Cherenkov counting relative to control in presence of 5 uM ATP
Procedure, shortened: (§2)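 Single-point profiling at 10 µM in a panel of 78 protein kinases. Kinase activity is expressed as a percentage relative to control assays without compound.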

[3] = target: Calcium/calmodulin-dependent protein kinase kinase 2 (Homo sapiens) (UniProt Q96RR4); assay: Inhibition of CAMKKbeta assessed as residual activity at 10 uM by Cherenkov counting relative to control; procedure, shortened: as §2
[4] = target: SRSF protein kinase 1 (Homo sapiens) (UniProt Q96SB4); assay: Inhibition of SRPK1 assessed as residual activity at 10 uM by Cherenkov counting relative to control in presence of 50 uM ATP; procedure, shortened: as §1
[5] = target: Dual specificity mitogen-activated protein kinase kinase 1 (Homo sapiens) (UniProt Q02750); assay: Inhibition of MKK1 assessed as residual activity at 10 uM by Cherenkov counting relative to control in presence of 5 uM ATP
[6] = target: T1, Protein kinase C zeta type (Homo sapiens) (UniProt Q05513); assay: Inhibition of PKCzeta assessed as residual activity at 10 uM by Cherenkov counting relative to control in presence of 5 uM ATP; procedure, shortened: as §1
T1 sequence (whole entry): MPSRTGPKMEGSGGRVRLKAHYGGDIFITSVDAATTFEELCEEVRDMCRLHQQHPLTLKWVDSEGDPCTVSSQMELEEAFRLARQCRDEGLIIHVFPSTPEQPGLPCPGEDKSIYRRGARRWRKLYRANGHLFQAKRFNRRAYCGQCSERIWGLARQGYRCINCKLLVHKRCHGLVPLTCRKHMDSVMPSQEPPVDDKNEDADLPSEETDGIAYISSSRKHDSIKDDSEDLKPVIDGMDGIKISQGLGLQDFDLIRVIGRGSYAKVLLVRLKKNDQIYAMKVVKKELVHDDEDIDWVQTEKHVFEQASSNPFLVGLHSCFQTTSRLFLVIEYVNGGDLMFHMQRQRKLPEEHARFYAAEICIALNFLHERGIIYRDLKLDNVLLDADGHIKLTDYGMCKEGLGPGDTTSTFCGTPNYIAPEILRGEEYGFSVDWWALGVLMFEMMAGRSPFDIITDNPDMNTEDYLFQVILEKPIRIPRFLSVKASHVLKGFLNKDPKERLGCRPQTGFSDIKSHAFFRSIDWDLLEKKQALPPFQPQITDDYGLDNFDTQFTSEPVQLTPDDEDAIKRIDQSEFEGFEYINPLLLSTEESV

[7] = target: MAP kinase-activated protein kinase 3 (Homo sapiens) (UniProt Q16644); assay: Inhibition of MAPKAPK3 assessed as residual activity at 10 uM by Cherenkov counting relative to control
[8] = target: Serine/threonine-protein kinase Nek6 (Homo sapiens) (UniProt Q9HC98); assay: Inhibition of NEK6 assessed as residual activity at 10 uM by Cherenkov counting relative to control in presence of 50 uM ATP
[9] = target: MAP kinase-interacting serine/threonine-protein kinase 2 (Homo sapiens) (UniProt Q9HBH9); assay: Inhibition of MNK2 assessed as residual activity at 0.1 uM by Cherenkov counting relative to control in presence of 50 uM ATP
Procedure, shortened: (§3)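 Single-concentration selectivity screen at 0.1 μM against a panel of 76 protein kinases. Each kinase was run at an ATP level approximating its Km for ATP. Output is mean residual activity as % of the control assay without compound, n = 3 ± SD.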

[10] = target: Mitogen-activated protein kinase 14 (Homo sapiens, UniProt Q16539); assay: Inhibition of p38alpha by Cherenkov counting
[11] = target: Ribosomal protein S6 kinase alpha-5 (Homo sapiens) (UniProt O75582); assay: Inhibition of MSK1 assessed as residual activity at 0.1 uM by Cherenkov counting relative to control in presence of 20 uM ATP; procedure, shortened: as §3
[12] = target: Serine/threonine-protein kinase pim-3 (Homo sapiens) (UniProt Q86V86); assay: Inhibition of PIM3 assessed as residual activity at 0.1 uM by Cherenkov counting relative to control in presence of 20 uM ATP; procedure, shortened: as §3
[13] = target: Serine/threonine-protein kinase Chk2 (Homo sapiens) (UniProt O96017); assay: Inhibition of CHK2 assessed as residual activity at 0.1 uM by Cherenkov counting relative to control in presence of 20 uM ATP
Procedure, shortened: (§4)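 Single-concentration screen at 0.1 µM across a panel of 76 protein kinases. Each kinase was run at an ATP concentration approximating its ATP Km. Results are % mean residual activity versus control assays without compound (n = 3 ± SD).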

[14] = target: T2, Inhibitor of nuclear factor kappa-B kinase subunit beta (Homo sapiens) (UniProt O14920); assay: Inhibition of IKK-beta assessed as residual activity at 0.1 uM by Cherenkov counting relative to control in presence of 5 uM ATP; procedure, shortened: as §4
T2 sequence (whole entry): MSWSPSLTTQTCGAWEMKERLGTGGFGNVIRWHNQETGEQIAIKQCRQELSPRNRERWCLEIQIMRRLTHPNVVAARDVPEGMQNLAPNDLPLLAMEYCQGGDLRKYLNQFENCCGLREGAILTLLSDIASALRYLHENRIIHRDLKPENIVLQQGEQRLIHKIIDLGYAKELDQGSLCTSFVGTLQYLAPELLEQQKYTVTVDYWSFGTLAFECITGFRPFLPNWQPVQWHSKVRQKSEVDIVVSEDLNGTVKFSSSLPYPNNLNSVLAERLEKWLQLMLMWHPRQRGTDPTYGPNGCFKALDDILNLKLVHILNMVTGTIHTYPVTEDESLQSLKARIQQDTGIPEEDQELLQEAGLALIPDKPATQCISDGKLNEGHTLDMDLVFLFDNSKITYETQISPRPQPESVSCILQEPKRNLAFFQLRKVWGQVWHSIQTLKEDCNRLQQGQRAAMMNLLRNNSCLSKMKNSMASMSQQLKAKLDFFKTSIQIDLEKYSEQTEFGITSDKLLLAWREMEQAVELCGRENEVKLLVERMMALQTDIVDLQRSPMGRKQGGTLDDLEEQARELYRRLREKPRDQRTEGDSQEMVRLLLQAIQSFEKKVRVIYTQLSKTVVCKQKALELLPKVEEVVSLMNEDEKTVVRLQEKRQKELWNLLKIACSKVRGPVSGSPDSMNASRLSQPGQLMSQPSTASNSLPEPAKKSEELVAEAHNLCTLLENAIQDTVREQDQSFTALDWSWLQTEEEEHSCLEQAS

[15] = target: Serine/threonine-protein kinase pim-1 (Homo sapiens) (UniProt P11309); assay: Inhibition of PIM1 assessed as residual activity at 0.1 uM by Cherenkov counting relative to control in presence of 20 uM ATP; procedure, shortened: as §3
Serine/threonine-protein kinase pim-1 (Homo sapiens), sequence (P11309 whole entry, looked up): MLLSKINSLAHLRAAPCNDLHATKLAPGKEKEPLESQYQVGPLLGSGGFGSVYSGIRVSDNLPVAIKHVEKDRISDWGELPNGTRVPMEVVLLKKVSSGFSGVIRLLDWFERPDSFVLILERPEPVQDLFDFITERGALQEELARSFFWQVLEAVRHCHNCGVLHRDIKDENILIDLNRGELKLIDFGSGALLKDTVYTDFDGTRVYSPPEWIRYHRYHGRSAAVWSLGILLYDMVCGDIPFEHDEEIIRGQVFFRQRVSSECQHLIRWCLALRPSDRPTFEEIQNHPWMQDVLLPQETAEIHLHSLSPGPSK

MAP kinase-interacting serine/threonine-protein kinase 2 (Homo sapiens), sequence (Q9HBH9 whole entry, looked up): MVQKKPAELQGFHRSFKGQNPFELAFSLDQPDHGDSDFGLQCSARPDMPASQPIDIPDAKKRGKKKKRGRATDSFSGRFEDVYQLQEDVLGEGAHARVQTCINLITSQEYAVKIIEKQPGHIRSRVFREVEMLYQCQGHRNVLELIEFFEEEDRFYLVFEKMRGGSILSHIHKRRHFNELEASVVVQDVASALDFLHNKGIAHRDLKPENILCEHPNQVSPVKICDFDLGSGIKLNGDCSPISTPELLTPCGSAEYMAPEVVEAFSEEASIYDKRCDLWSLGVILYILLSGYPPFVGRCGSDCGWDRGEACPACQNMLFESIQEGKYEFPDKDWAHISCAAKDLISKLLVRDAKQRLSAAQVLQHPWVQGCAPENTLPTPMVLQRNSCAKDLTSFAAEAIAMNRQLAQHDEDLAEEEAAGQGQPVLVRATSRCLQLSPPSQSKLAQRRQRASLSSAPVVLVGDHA
Calcium/calmodulin-dependent protein kinase kinase 2 (Homo sapiens), sequence (Q96RR4 2-588 limits assumed): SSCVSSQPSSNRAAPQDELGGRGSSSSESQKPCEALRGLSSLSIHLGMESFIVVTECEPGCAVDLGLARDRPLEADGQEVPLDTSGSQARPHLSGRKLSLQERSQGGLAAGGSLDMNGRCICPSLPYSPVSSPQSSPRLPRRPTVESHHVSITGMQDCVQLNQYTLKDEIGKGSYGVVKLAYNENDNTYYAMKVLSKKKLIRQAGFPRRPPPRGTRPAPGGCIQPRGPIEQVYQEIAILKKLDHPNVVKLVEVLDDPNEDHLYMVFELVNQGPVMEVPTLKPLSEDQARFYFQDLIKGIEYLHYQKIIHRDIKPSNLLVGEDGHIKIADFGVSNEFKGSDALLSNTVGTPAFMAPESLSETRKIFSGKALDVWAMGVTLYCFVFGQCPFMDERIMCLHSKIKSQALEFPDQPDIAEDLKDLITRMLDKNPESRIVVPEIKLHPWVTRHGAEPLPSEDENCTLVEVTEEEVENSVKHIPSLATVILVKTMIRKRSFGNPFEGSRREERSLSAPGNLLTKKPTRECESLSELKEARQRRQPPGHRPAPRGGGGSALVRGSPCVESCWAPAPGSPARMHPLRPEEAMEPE
RAC-alpha serine/threonine-protein kinase (Homo sapiens), sequence (P31749 whole entry): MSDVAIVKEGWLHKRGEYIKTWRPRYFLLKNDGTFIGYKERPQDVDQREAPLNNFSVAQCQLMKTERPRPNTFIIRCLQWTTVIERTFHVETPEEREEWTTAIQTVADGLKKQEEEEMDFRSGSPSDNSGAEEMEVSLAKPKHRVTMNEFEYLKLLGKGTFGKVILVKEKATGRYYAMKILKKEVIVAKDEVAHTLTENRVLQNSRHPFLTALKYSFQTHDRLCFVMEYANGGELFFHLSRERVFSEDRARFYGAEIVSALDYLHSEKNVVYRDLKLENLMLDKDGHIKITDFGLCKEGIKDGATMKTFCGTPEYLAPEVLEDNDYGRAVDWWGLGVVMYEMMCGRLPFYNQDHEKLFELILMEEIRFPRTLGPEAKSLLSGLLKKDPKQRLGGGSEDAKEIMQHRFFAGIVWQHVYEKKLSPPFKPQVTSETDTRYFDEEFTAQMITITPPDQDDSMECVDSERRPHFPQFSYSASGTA
Serine/threonine-protein kinase Nek6 (Homo sapiens), sequence (Q9HC98 whole entry): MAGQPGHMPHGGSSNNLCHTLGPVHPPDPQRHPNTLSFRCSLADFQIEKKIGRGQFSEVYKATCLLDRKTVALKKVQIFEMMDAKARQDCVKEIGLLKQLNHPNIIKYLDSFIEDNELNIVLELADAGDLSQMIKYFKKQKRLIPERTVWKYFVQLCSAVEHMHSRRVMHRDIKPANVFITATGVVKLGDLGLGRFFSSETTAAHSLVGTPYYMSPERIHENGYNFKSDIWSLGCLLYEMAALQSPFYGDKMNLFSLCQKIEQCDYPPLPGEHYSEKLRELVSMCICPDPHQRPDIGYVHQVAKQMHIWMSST
Mitogen-activated protein kinase 14, sequence (Q16539 whole entry): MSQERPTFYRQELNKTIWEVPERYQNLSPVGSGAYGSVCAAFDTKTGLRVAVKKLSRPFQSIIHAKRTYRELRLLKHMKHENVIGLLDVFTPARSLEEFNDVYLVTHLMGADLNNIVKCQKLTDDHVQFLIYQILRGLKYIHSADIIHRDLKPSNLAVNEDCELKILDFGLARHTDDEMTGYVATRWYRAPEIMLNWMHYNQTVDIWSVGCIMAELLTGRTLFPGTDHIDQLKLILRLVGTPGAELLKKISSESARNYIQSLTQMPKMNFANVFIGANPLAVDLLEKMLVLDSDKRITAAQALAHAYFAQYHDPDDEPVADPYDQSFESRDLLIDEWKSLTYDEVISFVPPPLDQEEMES
Ribosomal protein S6 kinase alpha-5 (Homo sapiens), sequence (O75582 whole entry, looked up): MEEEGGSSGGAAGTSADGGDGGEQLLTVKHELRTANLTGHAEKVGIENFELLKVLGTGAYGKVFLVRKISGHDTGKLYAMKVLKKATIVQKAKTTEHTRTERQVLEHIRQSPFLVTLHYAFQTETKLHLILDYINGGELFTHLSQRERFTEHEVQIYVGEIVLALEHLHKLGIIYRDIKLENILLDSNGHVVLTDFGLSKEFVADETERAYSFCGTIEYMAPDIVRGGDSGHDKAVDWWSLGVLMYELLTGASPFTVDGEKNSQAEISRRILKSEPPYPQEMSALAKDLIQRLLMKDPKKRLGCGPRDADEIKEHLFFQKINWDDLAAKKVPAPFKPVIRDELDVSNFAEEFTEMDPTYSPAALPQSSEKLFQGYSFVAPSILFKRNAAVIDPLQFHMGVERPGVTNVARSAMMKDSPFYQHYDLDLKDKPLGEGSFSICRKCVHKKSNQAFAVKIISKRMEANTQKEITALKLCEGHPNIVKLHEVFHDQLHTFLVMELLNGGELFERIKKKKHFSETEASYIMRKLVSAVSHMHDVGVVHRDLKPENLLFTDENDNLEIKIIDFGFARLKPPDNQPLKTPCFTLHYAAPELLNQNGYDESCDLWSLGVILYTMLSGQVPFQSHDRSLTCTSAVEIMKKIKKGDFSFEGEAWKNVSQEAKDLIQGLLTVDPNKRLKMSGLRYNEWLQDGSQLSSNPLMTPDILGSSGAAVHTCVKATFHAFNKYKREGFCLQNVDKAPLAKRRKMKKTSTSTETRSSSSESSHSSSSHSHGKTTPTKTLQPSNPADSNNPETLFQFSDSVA
Serine/threonine-protein kinase Chk2 (Homo sapiens), sequence (O96017 whole entry): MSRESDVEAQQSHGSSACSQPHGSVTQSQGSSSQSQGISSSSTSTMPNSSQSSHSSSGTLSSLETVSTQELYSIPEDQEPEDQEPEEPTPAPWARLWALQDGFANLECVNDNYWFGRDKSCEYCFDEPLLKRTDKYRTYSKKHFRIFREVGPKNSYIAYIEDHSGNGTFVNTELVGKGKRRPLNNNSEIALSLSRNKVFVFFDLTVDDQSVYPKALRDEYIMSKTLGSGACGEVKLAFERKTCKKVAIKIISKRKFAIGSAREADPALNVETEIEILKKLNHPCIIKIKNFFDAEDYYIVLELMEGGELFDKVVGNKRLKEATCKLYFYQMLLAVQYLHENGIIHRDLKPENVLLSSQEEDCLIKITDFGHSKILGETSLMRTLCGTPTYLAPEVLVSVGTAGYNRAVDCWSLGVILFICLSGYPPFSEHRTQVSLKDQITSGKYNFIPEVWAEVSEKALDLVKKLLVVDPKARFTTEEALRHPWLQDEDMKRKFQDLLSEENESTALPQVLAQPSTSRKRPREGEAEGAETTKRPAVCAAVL
SRSF protein kinase 1 (Homo sapiens), sequence (Q96SB4 whole entry): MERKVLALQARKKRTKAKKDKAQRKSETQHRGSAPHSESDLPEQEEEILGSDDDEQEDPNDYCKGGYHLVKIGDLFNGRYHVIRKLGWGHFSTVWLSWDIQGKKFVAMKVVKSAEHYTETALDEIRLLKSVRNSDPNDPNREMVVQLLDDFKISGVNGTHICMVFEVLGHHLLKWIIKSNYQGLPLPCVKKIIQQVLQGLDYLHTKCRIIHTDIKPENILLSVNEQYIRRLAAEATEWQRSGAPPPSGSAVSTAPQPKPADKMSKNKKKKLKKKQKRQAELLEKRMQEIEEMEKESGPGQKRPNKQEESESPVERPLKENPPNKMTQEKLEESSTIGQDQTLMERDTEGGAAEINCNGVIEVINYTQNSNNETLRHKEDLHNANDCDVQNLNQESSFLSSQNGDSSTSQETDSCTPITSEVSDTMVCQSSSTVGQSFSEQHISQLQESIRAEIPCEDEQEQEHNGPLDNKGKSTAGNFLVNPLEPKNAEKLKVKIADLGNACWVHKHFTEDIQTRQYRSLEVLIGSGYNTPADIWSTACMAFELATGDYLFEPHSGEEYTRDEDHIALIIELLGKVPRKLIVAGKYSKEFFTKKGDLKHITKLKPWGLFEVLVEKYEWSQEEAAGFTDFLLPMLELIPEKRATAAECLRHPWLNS

| Activity [1] [%] | Activity [2] [%] | Activity [3] [%] | Activity [4] [%] | Activity [5] [%] | Activity [6] [%] | Activity [7] [%] | Activity [8] [%] | Activity [9] [%] | pIC50 [10] | Activity [11] [%] | Activity [12] [%] | Activity [13] [%] | Activity [14] [%] | Activity [15] [%] | Compound |
| --- | --- | --- | --- | --- | --- | --- | --- | --- | --- | --- | --- | --- | --- | --- | --- |
| 94 | 96 | 99 | 81 | 76 | 81 | 104 | 112 |  |  |  |  |  |  |  | CC(C)c1onc(-c2ccc(F)cc2)c1-c1ccncc1 |
| 94 | 95 | 97 | 86 | 88 | 91 | 113 | 108 |  |  |  |  |  |  |  | CC(C)c1noc(-c2ccc(F)cc2)c1-c1ccncc1 |
|  |  |  |  |  |  |  |  | 85 | 7.72 | 84 | 81 | 79 | 84 | 98 | COc1ccc(/C=C/C(=O)Nc2cc(-c3[nH]c(SC)nc3-c3ccc(F)cc3)ccn2)c(OC)c1 |
|  |  |  |  |  |  |  |  | 88 | 7.39 | 97 | 90 | 85 | 87 | 109 | COc1ccc(/C=C/C(=O)Nc2cc(-c3[nH]c([S+](C)[O-])nc3-c3ccc(F)cc3)ccn2)c(OC)c1 (stereo not given) |
